# Source: ChEMBL document CHEMBL4049421, “Design, Synthesis, and Pharmacological Characterization of N-(4-(2 (6,7-Dimethoxy-3,4-dihydroisoquinolin-2(1H)yl)ethyl)phenyl)quinazolin-4-amine Derivatives: Novel Inhibitors Reversing P-Glycoprotein-Mediated Multidrug Resistance” (J Med Chem, 2017)
# Calls of active or inactive are those of the source. No cut-off for these calls is given here.
# Columns and labels:
# [1] = Cytotoxicity against human K562 cells assessed as cell viability at 1.0 uM after 48 hrs by MTT assay (reference value: >99%); assay type: cell-based; conditions: read-out: Activity
# [2] = Cytotoxicity against human K562/A02 cells assessed as cell viability at 1.0 uM after 48 hrs by MTT assay (reference value: >99%); assay type: cell-based; conditions: read-out: Activity
# [3] = species on record: Homo sapiens; experiment: Inhibition of P-gp in human K562/A02 cells assessed as potentiation of doxorubicin-induced cytotoxicity by measuring fold reduction in doxorubicin IC50 at 1.0 uM after 48 hrs by MTT assay relative to doxorubicin alone; assay type: cell-based
# Outline: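 K562/A02 cells (1×10^4 cells per well) were exposed to a DOX concentration series, alone or with modulator at 1.0 μM, for 48 h. Viability was read by MTT at 490 nm. Reversal fold = DOX IC50 without inhibitor / DOX IC50 with inhibitor, mean ± SD of three tests.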
# [4] = test system: K562; experiment: Cytotoxicity against human K562 cells assessed as reduction in cell viability after 48 hrs by MTT assay; assay type: functional, cell-based; conditions: K562, 48 h
# Outline: (§1)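 MTT assay on HUVEC, K562 or K562/A02 cells seeded at 1×10^4 cells per well, using serial compound concentrations. Formazan was dissolved in DMSO and read at 490 nm. IC50 was obtained from log dose–response curves, mean ± SD of three independent tests.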
# [5] = test system: K562/A02; experiment: Cytotoxicity against human K562/A02 cells assessed as reduction in cell viability after 48 hrs by MTT assay; assay type: functional, cell-based; conditions: K562/A02, 48 h; outline: as §1
# [6] = test system: HUVEC; experiment: Cytotoxicity against HUVEC assessed as reduction in cell viability after 48 hrs by MTT assay; assay type: cell-based; conditions: Homo sapiens; outline: as §1
# [7] = Selective ratio of IC50 for human K562/A02 cells to IC50 for human K562 cells; assay type: functional
# [8] = test system: K562; experiment: Antiproliferative activity against human K562 cells assessed as cell viability at 5.0 uM after 48 hrs by MTT assay (reference value: >99%); assay type: functional; conditions: K562, 48 h, read-out: Activity
# [9] = test system: K562/A02; experiment: Antiproliferative activity against human K562/A02 cells assessed as cell viability at 5.0 uM after 48 hrs by MTT assay (reference value: >99%); assay type: functional; conditions: K562/A02, 48 h, read-out: Activity
# [10] = Elimination half life in Sprague-Dawley rat at 10 mg/kg, iv by LC-MS/MS analysis; assay type: ADME, organism-based; conditions: in vivo, read-out: beta t1/2 (converted)
# [11] = species on record: Homo sapiens; experiment: Inhibition of P-gp in human K562/A02 cells assessed as accumulation of doxorubicin at 0.1 uM to 5.0 uM after 150 mins by fluorescence spectrophotometric analysis; assay type: cell-based
# Outline: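 K562/A02 cells (4×10^5) were incubated 150 min at 37 °C with 20.0 μM DOX plus modulator at various concentrations, with 0.1% DMSO as negative control. Cells were washed with cold PBS and lysed in HCl/Triton X-100/isopropanol. DOX fluorescence was read at ex 460 / em 587 nm. Mean ± SD, n = 3.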
# [12] = species on record: Homo sapiens; experiment: Inhibition of P-gp mediated efflux in human K562/A02 cells assessed as intracellular Rh123 accumulation at 1.0 uM measure up to 90 mins by flow cytometric analysis; assay type: cell-based
# Outline: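 K562/A02 cells were loaded with 5 μM Rh123 for 90 min at 37 °C and washed three times. They were then incubated with or without modulator at 37 °C for 5, 10, 25, 30, 60 and 90 min. Retained Rh123 MFI per 10000 cells was measured by flow cytometry. 0.1% DMSO negative control, n = 3.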
# [13] = species on record: Homo sapiens; experiment: Inhibition of ATPase activity in human P-gp membrane fraction at 0.5 uM in presence of ATP after 1 hr by luciferase […]; assay type: cell membranes
# Outline: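 Human P-gp membrane fraction (~25 μg) was incubated with compound at 0.5, 5.0 or 50.0 μM in 0.5% DMSO, with a 100 μM sodium vanadate reference. Reaction was started with 5.0 mM MgATP, 1 h at 37 °C. Remaining ATP was read by luciferase luminescence after 20 min at room temperature, relative to vanadate. n = 3.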
# [14] = test system: Rattus norvegicus; experiment: Effect on plasma concentration of doxorubicin in Sprague-Dawley rat at 5 mg/kg, iv co-administered with doxorubicin measured after 8 hrs by LC-MS/MS analysis; assay type: ADME, organism-based; conditions: in vivo
# Outline: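 Male SD rats received DOX 10 mg/kg i.v. alone or with modulator 5 mg/kg i.v. Orbital blood was taken at 5 min to 8 h. Plasma DOX was measured by LC-MS/MS with DNR (0.5 μg/mL) as internal standard. Mean ± SD, n = 3.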
# [15] = Inhibition of CYP3A4 in rat liver microsomes assessed as decrease in 6beta-OH testosterone levels using testosterone as substrate by HPLC analysis; assay type: ADME
# Outline: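 Rat liver microsomes were isolated by differential centrifugation, with protein measured by Bradford assay. They were incubated with testosterone, without or with inhibitor at 2.5, 5.0, 10.0, 20.0 and 40.0 μM; ketoconazole was the reference inhibitor. 6β-OH testosterone was quantified by C18 reverse-phase HPLC (water/acetonitrile gradient, 35 °C, 1.0 mL/min, UV 254 nm). Mean ± SD, three independent experiments.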
# [16] = Cytotoxicity against human K562/A02 cells assessed as cell viability at 5.0 uM after 48 hrs by MTT assay (reference value: >99%); assay type: cell-based; conditions: read-out: Activity
# [17] = species on record: Homo sapiens; conditions: 5 uM
# [18] = species on record: Homo sapiens; conditions: 5 uM; remark: listed apart in the source
# [19] = species on record: Homo sapiens; conditions: 5.0 uM
# [20] = in vitro; conditions: human, K562 cells
Compound,"viability at 48 h, 1 µM [1] [%]","viability at 48 h, 1 µM [2] [%]",fold change (FC) [3],further results
COc1cc2c(cc1OC)CN(CCc1ccc(Nc3nc(-c4cccc(C)c4)nc4ccccc34)cc1)CC2,92.9,92.1,8.9,–
COc1ccc(-c2nc(Nc3ccc(CCN4CCc5cc(OC)c(OC)cc5C4)cc3)c3ccccc3n2)cc1OC,95.1,> 99,17.2,–
COc1cccc2c1C(=O)c1c(O)c3c(c(O)c1C2=O)C[C@@](O)(C(=O)CO)C[C@@H]3O[C@H]1C[C@H](N)[C@H](O)[C@H](C)O1 [DOXORUBICIN],–,–,–,IC50 [4]: 0.62 µM; IC50 [5]: 89.8 µM; IC50 [6]: 8.65 µM; Ratio IC50 [7]: 144.8; viability at 5 µM [8]: 8.8%; viability at 5 µM [9]: 96.4%; half-life [10]: 1.6 h
COc1ccc(C(=O)Nc2ccccc2C(=O)Nc2ccc(CCN3CCc4cc(OC)c(OC)cc4C3)cc2)cc1OC,97.5,> 99,18.6,inhibition [11]: Active; inhibition [12]: Active; inhibition [13]: Active; Activity [14]: Non-Toxic
COc1cc2c(cc1OC)CN(CCc1ccc(Nc3nc(-c4ccc(C)cc4)nc4ccccc34)cc1)CC2,93.4,94.2,7.5,–
COc1cc2c(cc1OC)CN(CCc1ccc(Nc3nc(-c4ccc([N+](=O)[O-])cc4)nc4ccccc34)cc1)CC2,94.7,> 99,3,–
COc1cc2c(cc1OC)CN(CCc1ccc(Nc3nc(-c4ccc(C(C)(C)C)cc4)nc4ccccc34)cc1)CC2,> 99,91.3,1.9,–
COc1cc2c(cc1OC)CN(CCc1ccc(Nc3nc(-c4cccc([N+](=O)[O-])c4)nc4ccccc34)cc1)CC2,> 99,> 99,13.4,–
COc1cc2c(cc1OC)CN(CCc1ccc(Nc3nc(-c4ccc5c(c4)OCO5)nc4ccccc34)cc1)CC2,91.4,89.2,15.5,–
COc1ccc(-c2nc(Nc3ccc(CCN4CCc5cc(OC)c(OC)cc5C4)cc3)c3ccccc3n2)cc1,> 99,85.2,7.9,–
COc1cc2c(cc1OC)CN(CCc1ccc(Nc3nc(-c4ccccc4)nc4cc(OC)c(OC)cc34)cc1)CC2,> 99,97.3,10.1,–
COc1cc2c(cc1OC)CN(CCc1ccc(Nc3nc(-c4ccccc4OC)nc4ccccc34)cc1)CC2,> 99,> 99,10.9,–
COc1cccc(-c2nc(Nc3ccc(CCN4CCc5cc(OC)c(OC)cc5C4)cc3)c3ccccc3n2)c1,> 99,> 99,14.6,–
COc1cc2c(cc1OC)CN(CCc1ccc(Nc3nc(-c4ccc(F)cc4)nc4ccccc34)cc1)CC2,> 99,> 99,3.3,–
COc1cc2c(cc1OC)CN(CCc1ccc(Nc3nc(-c4cccnc4)nc4ccccc34)cc1)CC2,> 99,97.9,5.9,–
CC(=O)N1CCN(c2ccc(OCC3COC(Cn4ccnc4)(c4ccc(Cl)cc4Cl)O3)cc2)CC1 (configuration not stated) [KETOCONAZOLE],–,–,–,inhibition (INH) [15]: Dose-dependent effect
COc1cc2c(cc1OC)CN(CCc1ccc(Nc3nc(-c4ccccc4)nc4cc(Cl)ccc34)cc1)CC2,> 99,95.3,8.2,–
COc1cc2c(cc1OC)CN(CCc1ccc(Nc3nc(-c4ccc(Cl)cc4)nc4ccccc34)cc1)CC2,> 99,> 99,6,–
COc1cc2c(cc1OC)CN(CCc1ccc(Nc3nc(-c4ccccc4)nc4ccccc34)cc1)CC2,98.7,> 99,7.7,–
COc1cc2c(cc1OC)CN(CCc1ccc(Nc3nc(-c4ccc5ccccc5n4)nc4ccccc34)cc1)CC2,> 99,92.1,2.6,–
COc1ccc(CCN(C)CCCC(C#N)(c2ccc(OC)c(OC)c2)C(C)C)cc1OC (configuration not stated),–,–,–,"viability at 48 h, 5 µM [16]: 88.3%; Activity [14]: Toxic; inhibition [17]: inactive; inhibition [18]: Active; inhibition [19]: Active; viability at 48 h, 5 µM [20]: > 99%"
